IMP-1 inh = IMP-1 metallo-beta-lactamase inhibitors, primary screen, biochemical, epi-absorbance readout, Pseudomonas aeruginosa enzyme | inhibition, % at 5.6 µM | 290,000 tested, 0.45% active | purified IMP-1, nitrocefin hydrolysis, epi-absorbance fluorescence | metallo-beta-lactamase IMP-1 (Pseudomonas aeruginosa);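 active = inhibition above the mean plus 3 SD of all compounds in the same screening run, cut at about 4.5% in these data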;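 note: 0% = IMP-1 with DMSO and 100% = DMSO wells lacking enzyme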
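Assay system: purified IMP-1; Quantity: IMP-1 0.2 nM before substrate addition; Medium: HEPES buffer pH 7.1 with ZnSO4 and Brij 35; Incubation: 15 min enzyme–compound preincubation, then 25 min nitrocefin reaction, 25 °C; Signal: fluorescence quenching readout, ex 480/em 530 nm; Controls: DMSO with and without IMP-1; Repeats: singlicate testing.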
VIM-2 inhibitor = VIM-2 metallo-beta-lactamase inhibitors, primary screen, biochemical, epi-absorbance readout, Pseudomonas aeruginosa enzyme; purified VIM-2, nitrocefin hydrolysis, epi-absorbance fluorescence; AID 1527, 2009; inhibition, % at 5.6 µM; 290,000 tested, 0.89% active;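 active = inhibition above the mean of all tested compounds plus 3 SD, cutoff set per screening run, cut at about 7.5% in these data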;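 note: red hydrolysis product quenches plate fluorescence so inhibitors raise well fluorescence; 0% = enzyme with DMSO and 100% = DMSO without enzyme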
PKA-R2B activ = activators of PKA-R2B holoenzyme, primary screen, biochemical, fluorescence polarization, Cy5-IP20, human; 340,000 tested, 0.079% active; AID 504700, 2011; PKA-R2B holoenzyme dissociation; R2B truncated from residue 108, S112A mutant; 0% DMSO only, 100% 113 µM cGMP; cAMP-dependent protein kinase catalytic subunit beta (Homo sapiens) + cAMP-dependent …; activation, % at 11.4 µM;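 active = activation above a cutoff set at the mean over all compounds plus 3 SD, cut at about 18% in these data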;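 note: higher means more holoenzyme dissociation and a rise in polarization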
Target sequence (P31323 whole entry, looked up, other chains not shown, the tested form may be a part): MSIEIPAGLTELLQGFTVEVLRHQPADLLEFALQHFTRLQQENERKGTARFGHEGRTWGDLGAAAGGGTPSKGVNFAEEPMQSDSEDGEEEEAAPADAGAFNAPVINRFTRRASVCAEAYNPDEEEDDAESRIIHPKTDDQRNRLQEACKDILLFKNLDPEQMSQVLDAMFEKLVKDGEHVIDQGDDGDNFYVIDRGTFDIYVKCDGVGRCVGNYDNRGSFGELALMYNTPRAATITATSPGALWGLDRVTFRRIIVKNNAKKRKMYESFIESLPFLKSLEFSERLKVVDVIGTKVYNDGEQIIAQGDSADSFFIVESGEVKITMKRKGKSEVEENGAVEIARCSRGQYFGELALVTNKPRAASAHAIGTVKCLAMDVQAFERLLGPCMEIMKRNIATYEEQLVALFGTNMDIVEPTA
MsrA inh = bovine MsrA enzyme inhibitors, primary screen, biochemical, absorbance, HTS | Methionine sulfoxide reductase A (Bos taurus) | purified bovine MsrA, absorbance read-out | inhibition, % at 15.5 µM | 360,000 tested, 0.75% active | AID 651718, 2012;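 note: 0% = vehicle wells with enzyme and 100% = reference inhibitor wells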
MsrA act = bovine MsrA enzyme activators, primary screen, biochemical, absorbance, HTS. Methionine sulfoxide reductase A (Bos taurus). purified bovine MsrA, absorbance read-out. activation, % at 10.6 µM. 360,000 tested, 0.3% active. AID 602163, 2012; in the data active = activation above about 7.5%;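 note: 0% = vehicle and 100% = reference activator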
PKA-R1A activ = activators of PKA-R1A holoenzyme, primary screen, biochemical, fluorescence polarization, Cy5-IP20, bovine R1A, mouse PKAc; AID 504707, 2011; PKA-R1A dissociation; scaled: DMSO 0%, 113 µM cGMP 100%; activation, % at 11.4 µM; 340,000 tested, 0.083% active; cAMP-dependent protein kinase type I-alpha regulatory subunit (Bos taurus) + …;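 active = percent activation above the mean of all tested compounds plus 3 SD, cut at about 19% in these data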;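 note: higher means more PKAc released from R1A so a rise in polarization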
MsrA conf = bovine MsrA inhibitors, retest, confirmation, biochemical, absorbance, HTS | AID 651822, 2012 | inhibition, % at 15.5 µM | purified bovine MsrA, absorbance read-out | shares compounds with MsrA inh | 2,300 tested, 41% active;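 note: coupled to thioredoxin reductase with NADPH and selenocystamine and DMSO as substrate; 0% = vehicle only and 100% = full effect of reference inhibitor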
The depositor's hits bear a star; x = not tested or not shown. The list is not random: actives were taken first. Their share in the collection is about 2.1%. Cut-off read from the data, not from the text of the source, unless noted: active = inhibition above about 4.5%; inactive = the rest.

SMILES	IMP-1 inh	VIM-2 inhibitor	PKA-R2B activ	MsrA inh	MsrA act	PKA-R1A activ	MsrA conf
O=C1NC(=S)N/C1=C/c1cccn1-c1ccc([N+](=O)[O-])cc1	-2	2	9	5.1*	-10	6	1
COC(=O)CNC(=O)c1cc(OC)cc(OC)c1	-3	-3	-14	-1	-5	2	x
Nn1c(SCC(=O)Nc2ccc3c(c2)OCCO3)nnc(CCC(=O)O)c1=O	-1	0	-16	0	-3	-8	x
O=C(CN1CCN(C(C(=O)Nc2cc(C(F)(F)F)ccc2Cl)c2ccccc2)CC1)NC1CC1 (stereo unspecified)	x	x	6	1	-2	16	x
COc1ccc(-c2nc(NCCN(C)C)nc3ccsc23)c(C)c1	x	x	x	2	-3	x	x
COc1cc(/C=C/C(=O)Nc2ccc3[nH]c(=O)[nH]c3c2)cc(OC)c1OC	-2	-2	1	5.6*	-6	4	3
Cc1cc(OCc2cc(C(=O)NC(C)c3c(C)nn(C)c3C)no2)cc(C)c1Cl (stereo unspecified)	-2	-2	-14	-1	-4	0	x
CC(=O)c1cnc(N(C)C)s1	0	-3	-5	6.5*	-3	3	4
O=C(NCCN1C(=O)S/C(=C\c2ccccc2Cl)C1=O)C1=COCCO1	x	x	9	-1	-2	7	x
Cc1cc(/C=C(/C#N)C(=O)O)c(C)n1CCC(C)C	-4	-2	-7	4.8*	-6	-4	3
O=C(CN1C(=O)NC(c2ccccc2)(c2ccccc2)C1=O)NC1CCCC1	x	x	-11	0	-4	-8	x
O=C(CN1C(=O)NC2(CCCCC2)C1=O)Nc1ccc(Cl)c(S(=O)(=O)N2CCOCC2)c1	x	x	-10	-1	-9	4	x
C[C@H](CO)N1C[C@H](C)[C@@H](CN(C)C(=O)C2CC2)OCc2cn(nn2)CCCC1=O	x	x	x	0	x	x	x
CCCc1nc2ccc(Br)cn2c1Cc1ccccc1OC	x	x	x	1	-5	x	x
CC(=O)Nc1ccc(NC(=O)COC(=O)c2ccc(S(=O)(=O)N(C)c3ccccc3)cc2)cc1	x	x	3	0	1	1	x
COc1ccc(S(=O)(=O)Nc2cc(Sc3ncn[nH]3)c(O)c3ccccc23)cc1	-7	7	x	64*	x	x	0
CCN1/C(=C/C(C)=O)Sc2ccc(OC)cc21	-5	-4	0	5.5*	-4	-8	4
CCN(CC)CCn1c2c(c(SCC(=O)Nc3ccc4c(c3)OCCO4)nc1=O)CCCC2	x	x	-1	0	-1	5	x
O=C(O)c1ccc2c3c(cccc13)C(=O)N(c1ccccc1)C2=O	1	2	1	4	-7	-3	x
O=C(COC(=O)c1cc(Br)ccc1O)NCCC1=CCCCC1	x	x	-6	0	-2	-7	x
CCOc1cc(/C=N/NC(=O)c2ccc(NC(=O)C3CC3)cc2)ccc1O	-3	-3	-4	5.3*	-6	-11	4
COc1ccc(-n2c(SCC(N)=O)nc3sc4c(c3c2=O)CCN(C)C4)cc1	-2	-2	2	6.1*	-3	-4	2
N#C/C(=C/c1ccc(Br)o1)C(N)=O	-5	-2	7	4.7*	-4	-6	5.5*
Cc1ccccc1-c1nnc2c3ccccc3c(C)nn12	-2	0	-2	0	-1	1	x
C=CCONC(=O)Cc1ccccc1	x	x	-4	0	-14	-4	x

High-throughput results: PubChem BioAssay, The Scripps Research Institute Molecular Screening Center
